Results as given in ChEMBL document CHEMBL1152325, “Antioxidant and anticholinesterase activity evaluation of ent-kaurane diterpenoids from Sideritis arguta” (J Nat Prod, 2009).
One block for each molecule: values may come before it.

Assays:
Cholinesterase = Cholinesterase (Homo sapiens, UniProt P06276); experiment: Inhibition of BChE by spectrophotometry
[1] = Antioxidant activity against beta-carotene and linoleic acid assessed as inhibition of bleaching of beta-carotene; format: functional
Method in brief: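 β-Carotene–linoleic acid model system on extracts and isolated diterpenoids. Bleaching inhibition was measured at four concentrations in triplicate, reported as mean ± SD. IC50 in µg/mL.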

[2] = Antioxidant activity assessed as superoxide radical scavenging activity by phenazin methosulphate-NADH-NBT assay; format: functional
Method in brief: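 Superoxide-anion scavenging by the NADH-PMS-NBT method after Liu et al. Extracts and diterpenoids were tested at four concentrations in triplicate, as mean ± SD. IC50 reported in µg/mL.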

Acetylcholinesterase = Acetylcholinesterase (Homo sapiens, UniProt P22303); experiment: Inhibition of AChE by spectrophotometry
Acetylcholinesterase, sequence (P22303 whole entry): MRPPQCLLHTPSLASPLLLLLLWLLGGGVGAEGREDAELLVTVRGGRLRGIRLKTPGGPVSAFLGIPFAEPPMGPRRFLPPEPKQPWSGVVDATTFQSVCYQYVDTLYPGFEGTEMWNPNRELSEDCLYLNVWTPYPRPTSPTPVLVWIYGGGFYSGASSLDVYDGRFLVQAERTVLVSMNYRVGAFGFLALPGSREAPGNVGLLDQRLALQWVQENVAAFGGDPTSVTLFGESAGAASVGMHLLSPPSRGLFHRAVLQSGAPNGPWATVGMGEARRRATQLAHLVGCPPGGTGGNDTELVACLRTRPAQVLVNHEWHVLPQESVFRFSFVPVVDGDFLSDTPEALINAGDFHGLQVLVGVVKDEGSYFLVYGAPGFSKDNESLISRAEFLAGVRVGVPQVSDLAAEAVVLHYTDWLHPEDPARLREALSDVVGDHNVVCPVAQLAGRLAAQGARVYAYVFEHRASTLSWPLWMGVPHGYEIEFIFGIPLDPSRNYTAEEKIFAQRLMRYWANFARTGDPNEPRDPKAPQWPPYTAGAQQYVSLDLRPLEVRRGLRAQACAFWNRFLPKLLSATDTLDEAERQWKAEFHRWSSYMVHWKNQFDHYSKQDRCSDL

[3] = test system: Radical scavenging activity; experiment: Antioxidant activity assessed as DPPH radical scavenging activity; format: functional
Method in brief: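 DPPH free-radical scavenging by the Blois method on extracts and diterpenoids. Tested at four concentrations in triplicate analyses, given as mean ± SD. Results expressed as IC50 (µg/mL).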

Cholinesterase, sequence (P06276 whole entry): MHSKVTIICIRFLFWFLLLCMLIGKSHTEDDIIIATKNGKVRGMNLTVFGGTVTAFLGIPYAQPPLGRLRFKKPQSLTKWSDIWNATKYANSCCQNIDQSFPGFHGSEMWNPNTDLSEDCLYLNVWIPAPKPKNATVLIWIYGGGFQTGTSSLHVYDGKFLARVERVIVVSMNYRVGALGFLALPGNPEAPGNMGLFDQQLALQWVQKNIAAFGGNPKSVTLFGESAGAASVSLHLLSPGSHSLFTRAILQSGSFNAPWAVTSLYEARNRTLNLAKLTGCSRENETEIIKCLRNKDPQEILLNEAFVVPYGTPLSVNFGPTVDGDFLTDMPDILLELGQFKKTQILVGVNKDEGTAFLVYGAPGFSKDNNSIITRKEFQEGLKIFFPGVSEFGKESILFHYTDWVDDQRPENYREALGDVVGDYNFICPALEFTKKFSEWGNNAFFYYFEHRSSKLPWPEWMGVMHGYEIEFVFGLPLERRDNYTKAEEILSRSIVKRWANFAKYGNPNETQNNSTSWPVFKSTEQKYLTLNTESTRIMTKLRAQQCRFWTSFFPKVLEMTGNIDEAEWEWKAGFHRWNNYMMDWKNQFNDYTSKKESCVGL

Molecule: C[C@]1(CO)CCC[C@]2(C)[C@H]1C[C@H](O)[C@@]13C[C@@H](CC[C@@H]21)[C@]1(C)O[C@@H]13 [SIDEROXOL]
IC50 (Cholinesterase): 25 µM | IC50 ([1]; read-out: IC50): > 200 µM | IC50 ([2]; read-out: IC50): > 200 µM | IC50 (Acetylcholinesterase; read-out: IC50): 14.5 µM | IC50 ([3]; read-out: IC50): > 200 µM

Molecule: CC(=O)OC[C@@]1(C)CCC[C@]2(C)[C@H]1C[C@H](OC(C)=O)[C@@]13C[C@@H](CC[C@@H]21)[C@](C)(O)C3 [DIACETYLDISTANOL]
IC50 (Cholinesterase): 176 µM | IC50 ([1]; read-out: IC50): > 200 µM | IC50 ([2]; read-out: IC50): > 200 µM | IC50 (Acetylcholinesterase): Not Active | IC50 ([3]; read-out: IC50): > 200 µM

IC50 [1]: 1.3 µg/mL | IC50 [3]: 66.73 µg/mL
Molecule: Cc1cc(C(C)(C)C)c(O)c(C(C)(C)C)c1 [BUTYLATED HYDROXYTOLUENE]

Molecule: C=C1[C@@H]2CC[C@H]3[C@]4(C)CCC[C@](C)(CO)[C@@H]4C[C@H](O)[C@]3(C2)[C@@H]1O [EUBOTRIOL]
IC50 (Cholinesterase): 98.1 µM | IC50 ([1]; read-out: IC50): > 200 µM | IC50 ([2]; read-out: IC50): > 200 µM | IC50 (Acetylcholinesterase): Not Active | IC50 ([3]; read-out: IC50): > 200 µM

Molecule: C=C1C[C@]23C[C@H]1CC[C@H]2[C@]1(C)CCC[C@](C)(CO)[C@@H]1C[C@@H]3O
IC50 (Cholinesterase): 21.1 µM | IC50 [1]: 43.1 µg/mL | IC50 [2]: Not Active | IC50 (Acetylcholinesterase; read-out: IC50): 22.8 µM | IC50 [3]: Not Active

Molecule: EUBOL
IC50 (Cholinesterase): 23.2 µM | IC50 ([1]; read-out: IC50): > 200 µM | IC50 ([2]; read-out: IC50): > 200 µM | IC50 (Acetylcholinesterase): Not Active | IC50 ([3]; read-out: IC50): > 200 µM

Molecule: ent-7alpha-acetoxy-15alpha,18-dihydroxykaur-16-ene
IC50 (Cholinesterase): > 200 µM | IC50 ([1]; read-out: IC50): > 200 µM | IC50 ([2]; read-out: IC50): > 200 µM | IC50 (Acetylcholinesterase; read-out: IC50): > 200 µM | IC50 ([3]; read-out: IC50): > 200 µM

Molecule: COc1ccc(O)c(C(C)(C)C)c1.COc1ccc(O)cc1C(C)(C)C [BUTYLATED HYDROXYANISOLE]
IC50 [1]: 1.5 µg/mL | IC50 ([2]; read-out: IC50): 27.1 µM | IC50 [3]: 5.88 µg/mL

IC50 [1]: 2.1 µg/mL | IC50 [3]: 12.26 µg/mL
Molecule: Cc1c(C)c2c(c(C)c1O)CC[C@@](C)(CCC[C@H](C)CCC[C@H](C)CCCC(C)C)O2 [ALPHA-TOCOPHEROL]
